Test results reported in ChEMBL document CHEMBL2203014, “Structure-Based Design of Potent and Selective CK1γ Inhibitors” (ACS Med Chem Lett, 2012).

How the values were obtained:
[1] = molecular target: T1, Casein kinase I isoform gamma-2 (Homo sapiens, UniProt P78368); experiment: Inhibition of CK1-gamma2 in human RKO cell assessed as inhibition of Wnt3a-induced Wnt signaling treated 1 hr prior to Wnt3a ligand addition measured after 18 to 24 hrs by luciferase reporter gene assay
[2] = molecular target: Glycogen synthase kinase-3 beta (Homo sapiens, UniProt P49841)
Glycogen synthase kinase-3 beta, sequence (P49841 whole entry, canonical isoform): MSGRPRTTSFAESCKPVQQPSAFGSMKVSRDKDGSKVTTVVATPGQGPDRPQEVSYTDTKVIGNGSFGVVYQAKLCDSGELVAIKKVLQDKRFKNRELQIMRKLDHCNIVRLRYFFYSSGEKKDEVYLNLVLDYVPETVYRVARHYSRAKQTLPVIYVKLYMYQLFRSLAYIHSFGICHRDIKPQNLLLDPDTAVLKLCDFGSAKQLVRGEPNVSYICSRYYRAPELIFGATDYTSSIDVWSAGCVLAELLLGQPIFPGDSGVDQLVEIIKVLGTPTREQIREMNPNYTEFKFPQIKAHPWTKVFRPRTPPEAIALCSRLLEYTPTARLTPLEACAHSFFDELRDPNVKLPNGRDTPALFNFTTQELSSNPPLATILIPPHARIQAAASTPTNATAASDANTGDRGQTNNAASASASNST

[3] = molecular target: T1, Casein kinase I isoform gamma-2
[4] = AUC in […] mouse at 30 mg/kg, po; assay type: ADME, organism-based; parameters: dose 30 mg/kg, route oral; conditions: plasma
In short: (§1)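 Oral PK in male CD1 mice, 3 animals per study, dosed at 30 mg/kg po. Vehicle: 10.0% Pluronic F68 / 30.0% HPBCD / 60.0% water with MSA, pH 2.5. Cmax, t1/2, Tmax and AUC were taken from plasma exposure.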

[5] = Half life in […] mouse at 30 mg/kg, po; assay type: ADME, organism-based; parameters: dose 30 mg/kg, route oral; conditions: in vivo; in short: as §1
[6] = molecular target: T1, Casein kinase I isoform gamma-2; experiment: Inhibition of human CK1-gamma2 in HEK293 cells assessed as inhibition of doxcycline-induced LRP6 phosphorylation after 2 hrs by electrochemiluminescence analysis; assay type: cell-based
[7] = Intrinsic clearance in human liver microsomes at 1 uM after 30 mins; assay type: ADME, Microsome; conditions: read-out: CLH
In short: (§2)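 Liver microsome turnover (human or rat): compound at 1 μM incubated with microsomes for 30 min. Intrinsic clearance reported in μL/(min·mg).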

[8] = Tmax in […] mouse at 30 mg/kg, po; assay type: ADME, organism-based; parameters: dose 30 mg/kg, route oral; conditions: in vivo; in short: as §1
[9] = Plasma protein binding in mouse; assay type: ADME, cell-free; conditions: read-out: PPB (converted)
[10] = Intrinsic clearance in rat liver microsomes at 1 uM after 30 mins; assay type: ADME, Microsome; conditions: read-out: CLH; in short: as §2
[11] = Cmax in […] mouse at 30 mg/kg, po; assay type: ADME, organism-based; parameters: dose 30 mg/kg, route oral; conditions: in vivo; in short: as §1
[12] = molecular target: Casein kinase I isoform alpha (Homo sapiens, UniProt P48729); experiment: Inhibition of CK1-alpha using biotin[long chain]-KKRRRAL{pS}VATLPGL substrate in presence of 8 uM ATP
Casein kinase I isoform alpha, sequence (P48729 whole entry, canonical isoform): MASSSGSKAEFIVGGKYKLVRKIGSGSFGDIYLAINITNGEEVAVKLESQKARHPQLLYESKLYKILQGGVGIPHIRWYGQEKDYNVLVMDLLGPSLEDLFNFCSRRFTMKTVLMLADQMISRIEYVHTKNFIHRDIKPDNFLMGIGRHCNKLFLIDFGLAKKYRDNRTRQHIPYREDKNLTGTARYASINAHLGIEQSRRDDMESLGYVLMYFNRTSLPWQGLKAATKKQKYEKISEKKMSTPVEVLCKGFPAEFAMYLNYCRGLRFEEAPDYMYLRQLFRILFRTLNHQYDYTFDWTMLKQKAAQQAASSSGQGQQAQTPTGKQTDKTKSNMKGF

[13] = molecular target: Casein kinase I isoform delta (Homo sapiens, UniProt P48730)
Casein kinase I isoform delta, sequence (P48730 whole entry, canonical isoform): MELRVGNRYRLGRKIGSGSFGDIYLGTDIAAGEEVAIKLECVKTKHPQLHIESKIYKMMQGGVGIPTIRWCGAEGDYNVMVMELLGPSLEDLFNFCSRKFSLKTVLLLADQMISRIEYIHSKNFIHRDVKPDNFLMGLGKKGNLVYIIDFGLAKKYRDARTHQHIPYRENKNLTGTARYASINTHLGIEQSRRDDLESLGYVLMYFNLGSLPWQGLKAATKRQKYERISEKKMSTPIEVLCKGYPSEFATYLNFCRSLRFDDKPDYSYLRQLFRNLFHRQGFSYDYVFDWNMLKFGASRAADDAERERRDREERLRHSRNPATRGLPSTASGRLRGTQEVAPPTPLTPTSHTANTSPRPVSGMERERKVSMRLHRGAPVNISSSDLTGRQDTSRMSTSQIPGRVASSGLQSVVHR

[14] = test system: Mus musculus; experiment: Inhibition of CK1-gamma-mediated LRP6 phosphorylation in HEK293 cells xenografted in nude mouse at 50 mg/kg, po after 6 hrs by electrochemiluminescent assay; assay type: functional; conditions: HEK293, 6 h
In short: (§3)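 Athymic nude mice carried subcutaneous tumors of HEK293 cells constitutively expressing LRP6 with doxycycline-inducible CK1γ. Doxycycline (0.5 mg/mL) was given in drinking water for 24 h to stimulate LRP6 phosphorylation, then compound was dosed orally at 50 mg/kg. Tumor and plasma were collected 6 h post-dose. Tumor phospho-LRP6 was quantified by electrochemiluminescent assay, and plasma total and unbound exposure were determined.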

[15] = Plasma protein binding in rat; assay type: ADME, cell-free; conditions: read-out: PPB (converted)
[16] = Plasma concentration in HEK-293 cells xenografted in nude mouse at 50 mg/kg, po after 6 hrs; assay type: ADME, organism-based, HEK293; parameters: dose 50 mg/kg, route oral; in short: as §3
[17] = Selectivity ratio of IC50 for CK1-delta to IC50 for CK1-gamma2
[18] = Selectivity ratio of IC50 for CK1-alpha to IC50 for CK1-gamma2
[19] = test system: Plasma; experiment: Unbound concentration in HEK293 cells xenografted in nude mouse at 50 mg/kg, po after 6 hrs; assay type: ADME, organism-based; parameters: dose 50 mg/kg, route oral; conditions: in vivo; in short: as §3

T1 sequence (P78368 whole entry, canonical isoform): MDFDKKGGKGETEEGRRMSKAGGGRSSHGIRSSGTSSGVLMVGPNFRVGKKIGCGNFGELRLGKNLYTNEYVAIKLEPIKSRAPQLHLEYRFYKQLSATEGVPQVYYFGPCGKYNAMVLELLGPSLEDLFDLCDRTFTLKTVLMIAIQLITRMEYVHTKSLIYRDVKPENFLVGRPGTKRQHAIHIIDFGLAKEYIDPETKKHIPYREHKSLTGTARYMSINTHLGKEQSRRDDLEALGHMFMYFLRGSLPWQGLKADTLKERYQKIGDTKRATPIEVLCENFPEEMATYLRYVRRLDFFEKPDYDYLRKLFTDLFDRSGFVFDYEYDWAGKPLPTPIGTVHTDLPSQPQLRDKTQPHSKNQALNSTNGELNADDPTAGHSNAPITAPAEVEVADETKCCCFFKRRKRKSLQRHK

IC50 [1]	IC50 [2]	IC50 [3]	IC50 [12]	IC50 [13]	Ratio IC50 [18]	SMILES	other results
584 nM	7830 nM	5 nM	–	–	–	COc1cnc(COc2ccc(F)cc2)cc1-c1cc2c([nH]1)CCNC2=O	–
–	16 nM	8 nM	–	–	–	COc1cnc(Nc2ccccc2)nc1-c1cc2c([nH]1)CCNC2=O	–
44 nM	38100 nM	4 nM	–	–	–	COc1cnc(COc2cc(F)c(F)cc2C)cc1-c1cc2c([nH]1)CCNC2=O	AUC [4]: 2.1 µM·h; half-life [5]: 1.4 h; IC50 [6]: 87 nM; microsomal CLint at 1 µM [7]: 177 µL/min/mg; Tmax [8]: 1.17 h; fraction unbound [9]: 0.008; microsomal CLint at 1 µM [10]: 106 µL/min/mg; Cmax [11]: 560 nM
–	1220 nM	50 nM	–	–	–	COc1cnc(/C=C/c2ccc(F)cc2)nc1-c1cc2c([nH]1)CCNC2=O	–
–	> 62500 nM	853 nM	18500 nM	4860 nM	–	COc1cnc(Oc2ccccc2)nc1-c1cc2c([nH]1)CCNC2=O	–
254 nM	10800 nM	5 nM	251 nM	40 nM	50	COc1cnc(COc2ccc(F)c(F)c2)cc1-c1cc2c([nH]1)CCNC2=O	inhibition in vivo at 50 mg/kg [14]: 42%; fraction unbound [15]: 0.031; AUC [4]: 15.4 µM·h; concentration at 6 h [16]: 2700 nM; Ratio IC50 [17]: 8; Concentration [19]: 130 nM; half-life [5]: 2.7 h; IC50 [6]: 200 nM; microsomal CLint at 1 µM [7]: 59 µL/min/mg; Tmax [8]: 0.33 h; fraction unbound [9]: 0.049; microsomal CLint at 1 µM [10]: 46 µL/min/mg; Cmax [11]: 9720 nM
–	> 62500 nM	–	–	–	–	COc1cnc(CCc2ccc(F)cc2)cc1-c1cc2c([nH]1)CCNC2=O	–
–	98 nM	33 nM	19 nM	22 nM	–	COc1cnc(NCc2ccccc2)nc1-c1cc2c([nH]1)CCNC2=O	–
394 nM	4000 nM	3 nM	225 nM	36 nM	75	COc1cnc(COc2ccc(F)cc2F)cc1-c1cc2c([nH]1)CCNC2=O	Ratio IC50 [17]: 12
–	1120 nM	24 nM	146 nM	58 nM	6	COc1cnc(COc2ccc(F)cc2)nc1-c1cc2c([nH]1)CCNC2=O	–
537 nM	53300 nM	3 nM	442 nM	59 nM	147	COc1cnc(COc2ccc(F)cc2C)cc1-c1cc2c([nH]1)CCNC2=O	Ratio IC50 [17]: 20
–	> 30000 nM	80 nM	95 nM	168 nM	–	COc1cnc(OCc2ccc(F)cc2)nc1-c1cc2c([nH]1)CCNC2=O	–
> 3330 nM	1.49 nM	8 nM	9 nM	68 nM	1	COc1cnc(-c2cnc3ccccc3c2)nc1-c1cc2c([nH]1)CCNC2=O	Ratio IC50 [17]: 8; IC50 [6]: 348 nM
–	25600 nM	17 nM	–	–	–	COc1cnc(CCc2ccc(F)cc2)nc1-c1cc2c([nH]1)CCNC2=O	–
